Test results published in ChEMBL document CHEMBL3259808, “Optimization of antitrypanosomatid agents: identification of nonmutagenic drug candidates with in vivo activity” (J Med Chem, 2014).

Columns and labels:
Trypanosoma cruzi [1] = test: Antitrypanosomal activity against Trypanosoma cruzi CL Brener infected in BALB/c mouse assessed as mouse survival at 192 umol/kg/day, po for 14 days administered in saline and tween 80 measured up to 60 days relative to control; assay type: functional
Trypanosoma cruzi [2] = test: Antitrypanosomal activity against Trypanosoma cruzi CL Brener infected in BALB/c mouse assessed as peak of maximum parasitemia at 192 umol/kg/day, po for 14 days administered in saline and tween 80 measured up to 60 days relative to control; assay type: functional
In short: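 Male BALB/c mice (30 days old, 25–30 g, SPF) were infected i.p. with 10³ blood trypomastigotes, n = 8/group. Daily oral gavage in saline/Tween 80 (4:1) ran for 14 days from day 6 post-infection; controls received vehicle only. Parasitemia was counted weekly in tail-vein blood by hemocytometer for 60 days, and survival was recorded.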

Trypanosoma cruzi [3] = test: Antitrypanosomal activity against Trypanosoma cruzi Tulahuen 2 epimastigotes assessed as growth inhibition after 5 days; assay type: functional, organism-based; details: Trypanosoma cruzi, Tulahuen 2, 120 h
In short: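 Epimastigotes were grown axenically at 28 °C in BHI-tryptose with 5% FBS and seeded from a 5–7 day culture at 1 × 10⁶ cells/mL. Drug from a DMSO stock was added (final DMSO ≤0.4%; the control contained 0.4% DMSO). Duplicates were run. A600 was read at day 5, and % inhibition was calculated relative to day-0 and control readings. IC50 = concentration that halves the absorbance ratio.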

[4] = Selectivity index, ratio of IC50 for African green monkey Vero cells to IC50 for Trypanosoma cruzi Sylvio X-10 amastigotes; assay type: toxicity, cell-based; details: read-out: Ratio IC50
In short: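 VERO cytotoxicity: cells exposed 48 h at 37 °C, 5% CO2 to serial dilutions from a maximum of 2000 μM (DMSO stocks; DMSO <0.1% control); growth inhibition read by MTT at 570 nm. Amastigote IC50: Sylvio X-10-infected VERO cells, five doses, infected cells counted among 300 (Giemsa), quadruplicate, three experiments, sigmoidal fit. SI = IC50 VERO / IC50 amastigote.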

Trypanosoma cruzi [5] = test: Antitrypanosomal activity against Trypanosoma cruzi Sylvio X-10 amastigotes infected in African green monkey Vero cells assessed as eradication of amastigotes after 72 hrs by Giemsa staining-based assay; details: Trypanosoma cruzi, Sylvio X-10, Vero, 72 h
[6] = Selectivity index, ratio of IC50 for mouse J774.1 cells to IC50 for Trypanosoma cruzi Tulahuen 2 epimastigotes; assay type: toxicity; details: read-out: Ratio IC50
In short: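 J774.1 macrophages grown in DMEM with 10% heat-inactivated FCS and allowed to attach 48 h, then exposed 48 h at 37 °C to 12.5–400.0 μM. Triplicates. MTT 0.1 mg/mL for 3 h, read at 560 nm; IC50 by linear regression against the solvent control. SI = IC50 J774.1 / parasite IC50 (Sylvio X-10 amastigotes or Tulahuen 2 epimastigotes, the latter measured by A600 growth inhibition at day 5).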

Salmonella typhimurium [7] = test: Mutagenic activity in Salmonella typhimurium TA98 at 0.3 to 40 ug/plate by Ames test in presence of mouse liver S9 fraction; assay type: toxicity, organism-based; details: salmonella enterica subsp. enterica serovar typhimurium
In short: (§1)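 Ames plate-incorporation assay with S. typhimurium TA98 in Vogel-Bonner E minimal glucose agar. Toxicity toward the bacteria was checked first. DMSO solutions were run in triplicate at five consecutive third-dilutions, starting at the highest non-toxic dose. Positive controls were 4-nitro-o-phenylenediamine (20.0 μg/plate) and 2-aminofluorene (10.0 μg/plate); DMSO was the negative control. Revertants were counted manually. A compound was called mutagenic when revertants were at least twice the negative control at two or more consecutive doses.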

Salmonella typhimurium [8] = test: Mutagenic activity in Salmonella typhimurium TA98 at 0.3 to 40 ug/plate by Ames test; assay type: toxicity, organism-based; details: salmonella enterica subsp. enterica serovar typhimurium; in short: as §1

| Compound | survival at 192 µmol/kg (Trypanosoma cruzi [1]) [%] | Time (Trypanosoma cruzi [2]) [days] | IC50 (Trypanosoma cruzi [3]) [µM] | selectivity ratio [4] | IC50 (Trypanosoma cruzi [5]) [µM] | selectivity ratio [6] | Activity (Salmonella typhimurium [7]) | Activity (Salmonella typhimurium [8]) |
| --- | --- | --- | --- | --- | --- | --- | --- | --- |
| O=C(Cn1ccnc1[N+](=O)[O-])NCc1ccccc1 [BENZNIDAZOLE] | 100 | 42 | 7 | 300 | 3.3 |  |  |  |
| C=CCn1c(C)cs\c1=N/N=C/C=C/c1cccs1 |  |  | > 25 |  |  | < 7 | Non-toxic | Non-toxic |
